What was measured:
[1] = Steroid pharmacokinetics after i.v. or s.c. administration; assay type: in vivo, CD1 mice; conditions: CD1, mouse, plasma, iv
Outline: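 CD1 mice (n = 4) received steroid i.v. or s.c. intrascapularly. Parent steroid was given in 0.6% ethanol in PBS; ester prodrugs were given within hFGF21 mRNA MC3 LNPs. Serial saphenous blood was drawn, with a terminal sample at 24 h. Parent steroid in plasma was quantified by UPLC–triple quadrupole MS.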

[2] = system: hFGF21 protein; assay type: in vivo; conditions: prodrug incorporated into the MC3 LNP, s.c., 0.3 mg/kg mRNA, CD1 mice
Outline: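 CD1 mice (n = 5) under light isoflurane received hFGF21 mRNA in MC3 LNPs (0.3 mg/kg mRNA) s.c. intrascapularly at 5 mL/kg. LNPs were with or without steroid ester prodrug at a prodrug steroid/mRNA weight ratio of 1:1. Saphenous blood was taken at 2, 5, 8 and 24 h. Plasma (3,000 × g, 10 min, 4°C) hFGF21 was measured by multiplex Luminex. AUC2–24 h was reported as a geometric mean.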

Row | clearance [1] | half-life ([1]; Half-life in plasma, i.v. administration, CD1 mice) | Compound | Fold increase of hFGF21 AUC2–24 h versus MC3 LNP without steroid [2]
1 | 121 mL/min/kg | ~40 min | CCCC1O[C@@H]2C[C@H]3[C@@H]4CCC5=CC(=O)C=C[C@]5(C)[C@H]4[C@@H](O)C[C@]3(C)[C@]2(C(=O)CO)O1 (stereo partly drawn) [Budesonide parent, budesonide] | 
2 |  |  | CCCCCCCCCCCCCC(=O)OCC(=O)[C@@]12O[C@H](CCC)O[C@@H]1C[C@H]1[C@@H]3C[C@H](F)C4=CC(=O)CC[C@]4(C)[C@@]3(F)[C@@H](O)C[C@@]12C [Rofleponide-C14] | 3.8 fold
